Measles CPE: protection of cells from measles virus; actives 1.5% (n = 140,000); Measles virus-infected cells, CPE protection, absorbance; AID 841; protection (pct of control), % at 4 µM; in the data active = protection mostly above about 24%, no sharp cut-off; inactive = mostly below about 26%
SDO1 yeast rescue: compounds rescuing growth of sdo1-depleted yeast, bone marrow failure model; AID 817; actives 0.21% (n = 140,000); z-score at 10 µM; S. cerevisiae sdo1-depleted JHY4D growth rescue, OD600 30 h; active compounds read high; pdr5 snq2 efflux-pump mutant strain;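 active = z-score above 3 at both the 24 hr and the 30 hr optical density reads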
BB579 growth dn: yeast BB579 growth reduction in restrictive medium; inhibition, % at 10 µM; S. cerevisiae BB579 growth, OD615, 48 h; actives 0.51% (n = 140,000);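 active = inhibition above a set limit, 3 SD over the mean compound inhibition, cut at about 44% in these data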
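Test system: S. cerevisiae DeaD strain BB579 yeast; Medium: restrictive CSMM-D medium; Compound: one dose, 10 µM compound with 0.25% DMSO; Incubation: 4 h cell preincubation, 48 h compound exposure, 30 °C humidified; Signal: OD at 615 nm; Benchmarks: amphotericin B at 10 µg/mL as positive control.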
RAM network inh: inhibitors of the yeast RAM network | S. cerevisiae dse1pr::URA3 reporter, 5-FOA growth OD615, 2 d; analog-sensitive cbk1-as2 kinase mutant strain | inhibition, % at 50 µM | actives 1.8% (n = 190,000) | AID 868;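 active = inhibition above a set limit, 3 SD over mean compound inhibition, cut at about 8.4% in these data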;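 note: inhibition rescues growth on 5-FOA so higher OD means more RAM inhibition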
Yeast life ext: yeast lifespan extension; S. cerevisiae growth with nicotinamide, OD615; deaD strain in restrictive glucose medium; inhibition of the nicotinamide effect, % at 10 µM; actives 0.68% (n = 130,000);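 active = inhibition above a set limit, placed 3 SD over the median of all compounds, cut at about 26% in these data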
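System: DeaD-strain S. cerevisiae / Buffer or medium: CSMM-D, restrictive glucose (dextrose) synthetic minimal medium / Probe or stimulus: nicotinamide, 1.5 mM, co-present with compound / Compound: one concentration, 10 µM, DMSO 0.25% / Incubation: 48 h compound exposure at 30 °C, humidified / Technique: optical density (absorbance) at 615 nm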
SDO1 rescue DR: SDO1-depleted yeast growth rescue confirmation; shares compounds with SDO1 yeast rescue; S. cerevisiae JHY4D (SDO1-depleted) growth rescue, OD600, 30 h; active compounds read high; efflux-deficient strain, SNQ2 and PDR5 mutated; OD recovery (test concentration not listed); actives 44% (n = 440);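 active = yeast growth recovered at 30 hours, either rising with dose fitted slope above 0.001 or with average optical density gain above 0.07, some results past the limit were not filed as active; inactive = growth falling with dose or no effect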
RAM 5-FOA: restores 5-FOA growth of efflux-deficient yeast. shares compounds with RAM network inh. max inhibition, %. S. cerevisiae efflux-deficient reporter strain, 5-FOA growth OD615, 2 days. 1,200 tested, under 10 active; call rule not given here
A number is an active result. Rows were chosen to be rich in hits. Some 3.8% of all compounds tested hit in one or more screens of this group.

`CC(Cc1ccccc1)NC(=O)NC(C)Cc1ccccc1` (stereo not given) gave Measles CPE inactive, SDO1 yeast rescue inactive, BB579 growth dn inactive, RAM network inh inactive and Yeast life ext inactive.
For CCOc1ccc(NC(=O)c2c(C)nn(Cc3ccccc3)c2Cl)cc1 the results were Measles CPE inactive, SDO1 yeast rescue inactive, BB579 growth dn inactive, RAM network inh inactive and Yeast life ext inactive.
O=C(c1ccco1)c1cn(Cc2ccccc2)c2ccccc12 was read as Measles CPE inactive, SDO1 yeast rescue inactive, BB579 growth dn inactive, RAM network inh inactive and Yeast life ext inactive.
For CCc1ccccc1N1C(=O)NC(=O)/C(=C\c2cc(C)n(C)c2C)C1=O the results were Measles CPE inactive, SDO1 yeast rescue inactive, BB579 growth dn inactive, RAM network inh inactive and Yeast life ext inactive.
`OC(CCNCCc1c[nH]c2ccccc12)C(F)(F)Cl` (stereo not given) gave RAM network inh inactive.
COc1ccc(C)cc1NC(=O)c1c(C)nn(Cc2ccccc2)c1Cl was read as Measles CPE inactive, SDO1 yeast rescue inactive, BB579 growth dn inactive, RAM network inh 13, Yeast life ext inactive and RAM 5-FOA inactive.
Screening COc1cccc(-n2c(=S)[nH]c3ccccc3c2=O)c1 returned RAM network inh inactive.
O=C(c1ccco1)c1cn(Cc2ccccc2Cl)c2ccccc12 was read as Measles CPE inactive, SDO1 yeast rescue inactive, BB579 growth dn inactive, RAM network inh 18, Yeast life ext inactive and RAM 5-FOA inactive.
Screening CN(C[C@H](Cc1ccccc1)N(C[C@H](Cc1ccccc1)N(CCC(C)(C)C)N=O)N=O)N=O returned RAM network inh 13 and RAM 5-FOA inactive.
`CC1(C)OC(c2ccccc2)=C/C(=C/C=C2C(=O)NC(=S)NC2=O)O1` gave RAM network inh 18 and RAM 5-FOA inactive.
CC(=NCCCN1CCOCC1)c1c(O)[nH]c(=O)[nH]c1=O was read as Measles CPE inactive, SDO1 yeast rescue inactive, BB579 growth dn inactive, RAM network inh inactive and Yeast life ext inactive.
`CC(=O)c1c(C)[nH]c(C(=O)N2CCC3(CC2)OCCO3)c1C` gave Measles CPE inactive, SDO1 yeast rescue inactive, BB579 growth dn inactive, RAM network inh inactive and Yeast life ext inactive.
For Cc1ccc(C(C)C)c(OCC(=O)N2CCN(Cc3nc4cc([N+](=O)[O-])ccc4n3C)CC2)c1 the results were Measles CPE inactive, SDO1 yeast rescue inactive, BB579 growth dn inactive, RAM network inh inactive and Yeast life ext inactive.
O=C1CCCN1c1ccc(S(=O)(=O)O)cc1 (tested in a mixture with another compound) was read as Measles CPE inactive, SDO1 yeast rescue inactive, BB579 growth dn inactive, RAM network inh inactive and Yeast life ext inactive.
CCCCN1C(=O)/C(=C\c2ccco2)C(=O)N(CCc2ccccc2)C1=O was read as Measles CPE inactive, SDO1 yeast rescue 10, BB579 growth dn inactive, RAM network inh inactive, Yeast life ext inactive and SDO1 rescue DR inactive.
For Cn1c(=O)cc(OCC(=O)N2CCC3(CC2)OCCO3)c2ccccc21 the results were Measles CPE inactive, SDO1 yeast rescue inactive, BB579 growth dn inactive, RAM network inh inactive and Yeast life ext inactive.
`O=C(Nc1cccc(C(F)(F)F)c1)c1cccn(Cc2ccc3c(c2)OC(F)(F)O3)c1=O` gave Measles CPE inactive, SDO1 yeast rescue inactive, BB579 growth dn inactive, RAM network inh 14, Yeast life ext inactive and RAM 5-FOA inactive.
Screening O=c1c2ccc(Cl)cc2[nH]c(=S)n1-c1cccnc1 returned RAM network inh 16 and RAM 5-FOA inactive.
For COc1cccc(NP(=O)(Oc2ccccc2Cl)Oc2ccccc2Cl)c1 the results were Measles CPE inactive, SDO1 yeast rescue inactive, BB579 growth dn inactive, RAM network inh 13, Yeast life ext inactive and RAM 5-FOA inactive.
`CC(C)Oc1cccc(NC(=O)c2cccn(Cc3ccc4c(c3)OC(F)(F)O4)c2=O)c1` gave Measles CPE inactive, SDO1 yeast rescue inactive, BB579 growth dn inactive, RAM network inh 13, Yeast life ext inactive and RAM 5-FOA inactive.
Screening CCC(C)C1(CC)C(=O)NC(=O)N=C1N (stereo not given) returned Measles CPE inactive, SDO1 yeast rescue inactive, BB579 growth dn inactive, RAM network inh inactive and Yeast life ext inactive.
For Cn1c(=O)cc(SCC(=O)N2CCC3(CC2)OCCO3)c2ccccc21 the results were Measles CPE inactive, SDO1 yeast rescue 3.4, BB579 growth dn inactive, RAM network inh inactive, Yeast life ext inactive and SDO1 rescue DR 0.071.
Screening Cc1c(C(c2ccc(O)cc2)c2c(O)c3ccccc3oc2=O)c(=O)n(-c2ccccc2)n1C (stereo not given) returned Measles CPE inactive, SDO1 yeast rescue 3.4, BB579 growth dn inactive, RAM network inh inactive, Yeast life ext inactive and SDO1 rescue DR inactive.
Screening CCC(=O)Oc1ccc(C(=O)Nc2cccc(C(=O)c3ccccc3)c2)cc1 returned Measles CPE inactive, SDO1 yeast rescue inactive, BB579 growth dn inactive, RAM network inh 12, Yeast life ext inactive and RAM 5-FOA inactive.
CC(=NCc1ccc(F)cc1)c1c(O)n(C)c(=O)n(C)c1=O was read as Measles CPE inactive, SDO1 yeast rescue inactive, BB579 growth dn inactive, RAM network inh inactive and Yeast life ext inactive.
Cc1cccc(-n2c(-c3ccccc3)nc3ccccc3c2=O)n1 was read as RAM network inh inactive.
`CCOC(=O)Cc1csc(NC(=O)c2c(O)c3ccccc3n(CCC(C)C)c2=O)n1` gave RAM network inh 12 and RAM 5-FOA inactive.
`COc1cccc(/C=C2\N=C(c3cncc(Br)c3)OC2=O)c1` gave Measles CPE inactive, SDO1 yeast rescue inactive, BB579 growth dn inactive, RAM network inh inactive and Yeast life ext inactive.
O=C(COc1ccccc1)c1cn(Cc2ccccc2)c2ccccc12 was read as Measles CPE inactive, SDO1 yeast rescue inactive, BB579 growth dn inactive, RAM network inh 12, Yeast life ext inactive and RAM 5-FOA inactive.
`CN1/C(=C\C=C2C(=O)NC(=S)NC2=O)C(C)(C)c2ccccc21` gave RAM network inh 11 and RAM 5-FOA inactive.
Screening CC(C)CCN(N=O)[C@@H](Cc1ccccc1)CN(N=O)[C@@H](Cc1ccccc1)CN(C)N=O returned RAM network inh 20 and RAM 5-FOA inactive.
`COP(=S)(OC)SCN1C(=O)c2ccccc2C1=O` gave Measles CPE inactive, SDO1 yeast rescue inactive, BB579 growth dn inactive, RAM network inh inactive and Yeast life ext inactive.
